Tests used:
[1] = Partition coefficient measurement log Po/w; type: physicochemical
[2] = Stability of the radio-complex with pH and time at room temperature; type: physicochemical
Summary of the method: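 Labelling: 7.4 MBq pertechnetate added to 20 µg test compound (10% ethanol) with 40 µg SnCl2·2H2O, pH 7, 10 min at room temperature in the dark. pH varied from 2 to 10 and room-temperature stability followed over time. Purity by ITLC: acetone (free pertechnetate) and pyridine:acetic acid:water 3:5:1.5 (hydrolysed fraction); strips counted with a gamma probe. Triplicates, one-way ANOVA.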

[3] = Blood pharmacokinetics after intravenous administration; type: in vivo, rat; conditions: rats, i.v.
Summary of the method: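 Male Sprague Dawley rats (200–250 g) given 200 µCi of Tc-99m-labelled test compound via a penile vein. Blood drawn from the ocular vein at intervals over 0–120 min and counted in a well-type scintillation counter, expressed as counts per ml of blood. Peak times read from the activity–time curve.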

[4] = Paper electrophoresis; type: physicochemical; conditions: 300V, 1 h
Summary of the method: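 Radio-complex spotted at the central point of Whatman No. 1 paper, with sodium phosphate buffer as the mobile phase. Strip dried after the run and activity along it counted in a well-type gamma scintillation […]; the direction of migration indicates charge.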

[5] = Bio-distribution in MNU + TP treated rats; type: in vivo, rat; conditions: for percent-specific uptake in the prostate: MNU + TP treated (carcinogen-induced) rats; for ID/g Bladder / ID/g Bone / ID/g Brain / ID/g Heart / ID/g Kidney / ID/g Large intestine / ID/g Liver / ID/g Lung / ID/g Muscle / ID/g Prostate / ID/g Small intestine / ID/g Spleen / ID/g Stomach / ID/g Thyroid: MNU + TP treated rats
[6] = Plasma protein binding of the radio-complex; type: in vitro ADME; conditions: rat plasma, 37°C up to 1 hr
Summary of the method: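 Pellet re-suspended in 5% TCA and re-centrifuged. Precipitate and supernatant counted in a well-type gamma counter; binding given as protein-bound percent of total activity.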

[7] = Bio-distribution in normal control rats; type: in vivo, rat; conditions: for ID/g Bladder / ID/g Bone / ID/g Brain / ID/g Heart / ID/g Kidney / ID/g Large intestine / ID/g Liver / ID/g Lung / ID/g Muscle / ID/g Prostate / ID/g Small intestine / ID/g Spleen / ID/g Stomach / ID/g Thyroid: normal control rats; for percent-specific uptake in the prostate: normal healthy rats
Summary of the method: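 Healthy adult male Sprague Dawley rats (6–7 weeks, 200–250 g) given 200 µCi of Tc-99m-labelled test compound intravenously via a penile vein. Animals sacrificed at several post-injection times (1, 2, 4 and 6 h). Organs excised, weighed and counted in a well scintillation counter. %ID/g calculated against a standard of the injected dose. n=3, mean ± SD, ANOVA.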

Tc-99m-17-oxo-17a-aza-D-homo-5-androsten-3 β-ylphenoxyacetate [Tc-99m-17a-aza steroid]
Log Po/w [1]: 0.118 ± 0.045 | percent radiochemical purity ([2]; pH 2): 92.72% | percent radiochemical purity ([2]; pH 4): 97.24% | percent radiochemical yield ([2]; pH 10): 86.84% | time of first peak in blood [3]: 50 s | time of second peak in blood [3]: 50 min | charge of the radio-complex [4]: neutral | percent-specific uptake in the prostate ([5]; 1 h after administration): 0.913% | percent-specific uptake in the prostate ([5]; 2 h after administration): 0.825% | percent-specific uptake in the prostate ([5]; 4 h after administration): 0.857% | percent-specific uptake in the prostate ([5]; 6 h after administration): 0.673% | ID/g Bladder ([5]; First h): 1.465±0.175 ID/g | ID/g Bladder ([5]; Fourth h): 0.897±0.456 ID/g | ID/g Bladder ([5]; Second h): 0.979±0.247 ID/g | ID/g Bladder ([5]; Sixth h): 0.871±0.578 ID/g | ID/g Bone ([5]; First h): 0.437±0.237 ID/g | ID/g Bone ([5]; Fourth h): 2.24±1.062 ID/g | ID/g Bone ([5]; Second h): 1.381±0.609 ID/g | ID/g Bone ([5]; Sixth h): 2.038±1.163 ID/g | ID/g Brain ([5]; First h): 0.139±0.124 ID/g | ID/g Brain ([5]; Fourth h): 0.149±0.085 ID/g | ID/g Brain ([5]; Second h): 0.257±0.139 ID/g | ID/g Brain ([5]; Sixth h): 0.132±0.048 ID/g | ID/g Heart ([5]; First h): 0.045±0.036 ID/g | ID/g Heart ([5]; Fourth h): 0.231±0.171 ID/g | ID/g Heart ([5]; Second h): 0.404±0.217 ID/g | ID/g Heart ([5]; Sixth h): 0.337±0.054 ID/g | ID/g Kidney ([5]; First h): 6.283±0.746 ID/g | ID/g Kidney ([5]; Fourth h): 7.836±1.861 ID/g | ID/g Kidney ([5]; Second h): 7.37±1.162 ID/g | ID/g Kidney ([5]; Sixth h): 8.08±1.784 ID/g | ID/g Large intestine ([5]; First h): 0.264±0.121 ID/g | ID/g Large intestine ([5]; Fourth h): 0.878±0.439 ID/g | ID/g Large intestine ([5]; Second h): 0.383±0.034 ID/g | ID/g Large intestine ([5]; Sixth h): 0.973±0.641 ID/g | ID/g Liver ([5]; First h): 3.48±0.676 ID/g | ID/g Liver ([5]; Fourth h): 8.693±0.784 ID/g | ID/g Liver ([5]; Second h): 6.767±0.496 ID/g | ID/g Liver ([5]; Sixth h): 9.673±0.457 ID/g | ID/g Lung ([5]; First h): 2.903±0.553 ID/g | ID/g Lung ([5]; Fourth h): 1.263±0.253 ID/g | ID/g Lung ([5]; Second h): 2.44±0.216 ID/g | ID/g Lung ([5]; Sixth h): 1.2±0.07 ID/g | ID/g Muscle ([5]; First h): 0.097±0.075 ID/g | ID/g Muscle ([5]; Fourth h): 0.330±0.194 ID/g | ID/g Muscle ([5]; Second h): 0.262±0.023 ID/g | ID/g Muscle ([5]; Sixth h): 0.310±0.022 ID/g | ID/g Prostate ([5]; First h): 0.913±0.172 ID/g | ID/g Prostate ([5]; Fourth h): 0.857±0.091 ID/g | ID/g Prostate ([5]; Second h): 0.825±0.110 ID/g | ID/g Prostate ([5]; Sixth h): 0.673±0.064 ID/g | ID/g Small intestine ([5]; First h): 0.482±0.554 ID/g | ID/g Small intestine ([5]; Fourth h): 0.400±0.015 ID/g | ID/g Small intestine ([5]; Second h): 0.563±0.037 ID/g | ID/g Small intestine ([5]; Sixth h): 0.378±0.193 ID/g | ID/g Spleen ([5]; First h): 3.873±0.600 ID/g | ID/g Spleen ([5]; Fourth h): 4.61±0.026 ID/g | ID/g Spleen ([5]; Second h): 6.76±0.911 ID/g | ID/g Spleen ([5]; Sixth h): 8.77±0.645 ID/g | ID/g Stomach ([5]; First h): 0.142±0.038 ID/g | ID/g Stomach ([5]; Fourth h): 0.112±0.033 ID/g | ID/g Stomach ([5]; Second h): 0.091±0.029 ID/g | ID/g Stomach ([5]; Sixth h): 0.069±0.023 ID/g | ID/g Thyroid ([5]; First h): 0.356±0.163 ID/g | ID/g Thyroid ([5]; Fourth h): 0.654±0.099 ID/g | ID/g Thyroid ([5]; Second h): 0.698±0.037 ID/g | ID/g Thyroid ([5]; Sixth h): 0.684±0.198 ID/g | Plasma protein binding [6]: 86.23 ± 7.08% | ID/g Bladder ([7]; First h): 1.758±0.706 ID/g | ID/g Bladder ([7]; Fourth h): 1.121±0.896 ID/g | ID/g Bladder ([7]; Second h): 1.71±0.550 ID/g | ID/g Bladder ([7]; Sixth h): 1.840±0.724 ID/g | ID/g Bone ([7]; First h): 1.77±0.14 ID/g | ID/g Bone ([7]; Fourth h): 0.163±0.011 ID/g | ID/g Bone ([7]; Second h): 0.694±0.077 ID/g | ID/g Bone ([7]; Sixth h): 0.59±0.085 ID/g | ID/g Brain ([7]; First h): 0.217±0.065 ID/g | ID/g Brain ([7]; Fourth h): 0.133±0.027 ID/g | ID/g Brain ([7]; Second h): 0.064±0.005 ID/g | ID/g Brain ([7]; Sixth h): 0.096±0.074 ID/g | ID/g Heart ([7]; First h): 0.416±0.005 ID/g | ID/g Heart ([7]; Fourth h): 0.535±0.274 ID/g | ID/g Heart ([7]; Second h): 0.547±0.065 ID/g | ID/g Heart ([7]; Sixth h): 0.557±0.061 ID/g | ID/g Kidney ([7]; First h): 7.476±1.300 ID/g | ID/g Kidney ([7]; Fourth h): 13.726±2.948 ID/g | ID/g Kidney ([7]; Second h): 9.093±0.897 ID/g | ID/g Kidney ([7]; Sixth h): 15.403±2.545 ID/g | ID/g Large intestine ([7]; First h): 0.654±0.294 ID/g | ID/g Large intestine ([7]; Fourth h): 0.635±0.079 ID/g | ID/g Large intestine ([7]; Second h): 0.691±0.178 ID/g | ID/g Large intestine ([7]; Sixth h): 0.915±0.186 ID/g | ID/g Liver ([7]; First h): 4.44±0.836 ID/g | ID/g Liver ([7]; Fourth h): 9.423±1.188 ID/g | ID/g Liver ([7]; Second h): 5.293±1.504 ID/g | ID/g Liver ([7]; Sixth h): 13.303±1.618 ID/g | ID/g Lung ([7]; First h): 3.145±0.465 ID/g | ID/g Lung ([7]; Fourth h): 3.354±2.237 ID/g | ID/g Lung ([7]; Second h): 7.207±4.919 ID/g | ID/g Lung ([7]; Sixth h): 4.292±1.191 ID/g | ID/g Muscle ([7]; First h): 0.337±0.003 ID/g | ID/g Muscle ([7]; Fourth h): 0.126±0.015 ID/g | ID/g Muscle ([7]; Second h): 0.462±0.241 ID/g | ID/g Muscle ([7]; Sixth h): 0.160±0.06 ID/g | ID/g Prostate ([7]; First h): 0.303±0.017 ID/g | ID/g Prostate ([7]; Fourth h): 0.298±0.079 ID/g | ID/g Prostate ([7]; Second h): 0.518±0.133 ID/g | ID/g Prostate ([7]; Sixth h): 0.269±0.182 ID/g | ID/g Small intestine ([7]; First h): 0.639±0.277 ID/g | ID/g Small intestine ([7]; Fourth h): 0.659±0.150 ID/g | ID/g Small intestine ([7]; Second h): 1.276±0.526 ID/g | ID/g Small intestine ([7]; Sixth h): 0.944±0.074 ID/g | ID/g Spleen ([7]; First h): 4.002±0.245 ID/g | ID/g Spleen ([7]; Fourth h): 8.33±1.334 ID/g | ID/g Spleen ([7]; Second h): 5.816±0.886 ID/g | ID/g Spleen ([7]; Sixth h): 9.04±1.165 ID/g | ID/g Stomach ([7]; First h): 0.124±0.065 ID/g | ID/g Stomach ([7]; Fourth h): 0.094±0.045 ID/g | ID/g Stomach ([7]; Second h): 0.101±0.042 ID/g | ID/g Stomach ([7]; Sixth h): 0.091±0.013 ID/g | ID/g Thyroid ([7]; First h): 0.35±0.053 ID/g | ID/g Thyroid ([7]; Fourth h): 0.422±0.095 ID/g | ID/g Thyroid ([7]; Second h): 0.512±0.106 ID/g | ID/g Thyroid ([7]; Sixth h): 0.031±0.007 ID/g | percent-specific uptake in the prostate ([7]; 1 h after administration): 0.303% | percent-specific uptake in the prostate ([7]; 2 h after administration): 0.518% | percent-specific uptake in the prostate ([7]; 4 h after administration): 0.298% | percent-specific uptake in the prostate ([7]; 6 h after administration): 0.269%
